In the library only some 3.5% were active in any assay of this set; here they are far more common.
Cneo AK release – Cryptococcus neoformans cell lysis inducers, primary screen, AK release luminescence, single concentration. C. neoformans lysis, adenylate kinase release luminescence, 4 h; normalised: neutral wells 0, clomiphene wells 100. lysis activity, % at 15 µM. actives 0.2% (n = 360,000). AID 651654, 2012;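 active = mean lysis activity across replicates of at least 80%, whatever share of replicates individually reach that level; inactive = mean lysis activity below 80%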
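Test system: log-phase Cryptococcus neoformans yeast cells; Quantity: yeast cell density of 5 × 10^6 cells/mL; Buffer or medium: YPD; Doses: single compound concentration per well; Timing: 4 h at 37 °C static, read 1 h later; Measured by: AK luminescence; Read-out basis: lysis from increased AK signal; Control set: Clomiphene as positive control.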
esBAF inh – Bmi1 luciferase reporter increase in mESCs, primary screen, esBAF inhibitor project, mouse ES cells, Bmi1 luciferase knock-in, single point | reporter increase, % at 12.5 µM | AID 602393, 2012 | actives 2% (n = 350,000) | 24 h; 100% = twice the neutral-well signal; in the data active = activation above about 40%; inconclusive = no clear call, values can overlap the other calls;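 also: a rise in the Bmi1 reporter signal indicates esBAF inhibition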
ERAP1 HTS inh – human ERAP1 aminopeptidase inhibitors, primary screen, biochemical, single point, plate reader; Endoplasmic reticulum aminopeptidase 1 (Homo sapiens), Q9NZ08; recombinant ERAP1, Leu-AMC fluorescence, 60 min; inhibition, % at 10.7 µM; actives 0.15% (n = 340,000); AID 652197, 2013;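 active = mean replicate inhibition of at least 30%, or all replicates individually reaching that 30% level; inactive = mean below 30% and not every replicate reaching it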
Target sequence (Q9NZ08 whole entry, looked up): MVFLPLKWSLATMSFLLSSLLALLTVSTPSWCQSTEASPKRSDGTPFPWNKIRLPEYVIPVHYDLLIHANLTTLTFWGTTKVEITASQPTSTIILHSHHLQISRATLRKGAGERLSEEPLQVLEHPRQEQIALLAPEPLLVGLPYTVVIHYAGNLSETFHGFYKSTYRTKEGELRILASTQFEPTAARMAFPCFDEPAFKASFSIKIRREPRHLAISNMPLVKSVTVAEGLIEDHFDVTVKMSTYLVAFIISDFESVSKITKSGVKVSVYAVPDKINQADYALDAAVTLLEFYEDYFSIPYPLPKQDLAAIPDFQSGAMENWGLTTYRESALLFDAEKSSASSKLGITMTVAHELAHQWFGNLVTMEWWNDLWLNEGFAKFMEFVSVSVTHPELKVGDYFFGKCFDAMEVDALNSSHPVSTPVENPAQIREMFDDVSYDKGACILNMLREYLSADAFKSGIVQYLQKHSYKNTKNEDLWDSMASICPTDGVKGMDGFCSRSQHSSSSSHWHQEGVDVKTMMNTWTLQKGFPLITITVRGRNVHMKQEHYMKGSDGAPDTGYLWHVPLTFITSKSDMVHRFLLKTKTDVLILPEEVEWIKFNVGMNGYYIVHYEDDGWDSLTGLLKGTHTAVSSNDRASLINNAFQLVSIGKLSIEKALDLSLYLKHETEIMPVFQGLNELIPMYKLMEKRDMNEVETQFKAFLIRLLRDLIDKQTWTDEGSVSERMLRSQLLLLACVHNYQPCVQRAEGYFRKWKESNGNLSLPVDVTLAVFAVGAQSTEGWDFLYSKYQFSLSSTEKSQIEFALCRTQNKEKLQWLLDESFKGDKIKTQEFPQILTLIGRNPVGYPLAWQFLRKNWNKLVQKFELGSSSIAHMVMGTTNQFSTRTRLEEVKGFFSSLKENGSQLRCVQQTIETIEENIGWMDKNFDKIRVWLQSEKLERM
Env fusion inh – inhibitors of HIV-1 Env-driven cell-cell fusion, primary screen, HeLa-JRFL effector, CEM21 target cells, luciferase; inhibition, % at 12.3 µM; actives 1.1% (n = 360,000); AID 651610, 2012;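 active = mean replicate inhibition score of at least 50 and every replicate individually at or above 50; inconclusive = only one of the two criteria met; inactive = mean below 50 and not all replicates reaching 50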
Wnt act – Wnt/beta-catenin pathway activators, primary screen, cell-based, plate reader, single point. Wnt/beta-catenin reporter cell assay, activator. activation, % at 9.35 µM. actives 1.2% (n = 300,000); in the data active = activation above about 30%, passing the limit was not always enough; inconclusive = no clear call, values can overlap the other calls
MITF act – activators of MITF-driven TRPM1 promoter reporter, primary screen, cell-based, SK-MEL-5, luciferase, single point. SK-MEL-5 TRPM1-promoter luciferase, 24 h; % of positive control, neutral wells = 0. actives 0.75% (n = 300,000). activation, % at 12.5 µM. AID 588334, 2011;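 active = mean activation of at least 80% with every replicate also reaching 80%; inconclusive = mean reaches 80% but some replicate falls short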
A number is an active result; . = inactive; ? = inconclusive; / = no result given; [ ] = remark or other dose.

SMILES	Cneo AK release	esBAF inh	ERAP1 HTS inh	Env fusion inh	Wnt act	MITF act
Cc1ccc(C(=O)/C=C/Nc2ccc([N+](=O)[O-])cc2Br)cc1	.	?	/	/	.	87
O=C(c1ccccc1)N1CC2(C1)[C@@H](c1ccccc1)[C@H](CO)N2C(=O)CC1CC1	/	/	.	/	/	/
O=C(Nc1ccc(-c2ccccc2)cc1)c1ccco1	.	.	41	.	.	.
COc1ccccc1-c1cc(C(F)(F)F)nc(S(=O)(=O)CCCC(=O)Nc2cc(C)on2)n1	.	.	/	/	/	.
Cc1ccn2cc(-c3cccc(S(=O)(=O)N4CCCC4)c3)nc2c1	.	47	.	.	.	.
CCOC(=O)CSc1nc2cc(OC)ccc2cc1C#N	.	.	/	.	67.5	110.9
COc1cc(/C=N/n2cnnc2)ccc1OCc1ccccc1	.	.	/	.	/	.
Cn1cnc(S(=O)(=O)N2C[C@H](O)COC[C@H]3O[C@@H](CC(=O)NCc4ccc(F)cc4)CC[C@@H]32)c1	.	.	.	/	/	/
COC(=O)Nc1c(-c2ccccc2)nc2ccc(Cl)cn12	.	.	.	.	.	/
CN(C[C@H](Cc1ccccc1)N(C[C@H](Cc1cccc2ccccc12)N(CCc1ccccc1)N=O)N=O)N=O	.	.	.	.	.	.
CCc1c(C)c2cc(Cl)c(O)c(CN3CCCC3)c2oc1=O	.	.	36.5	.	.	.
Cc1noc(C)c1S(=O)(=O)Nc1ccc2c(c1)C(=O)N([C@@H](C)CO)C[C@H](C)[C@@H](CN(C)C(=O)Nc1ccc3c(c1)OCO3)OCCCC[C@H](C)O2	.	.	.	.	/	/
O=C(C[C@H]1C[C@H]2c3cc(NC(=O)c4ccc5c(c4)OCO5)ccc3O[C@H]2[C@@H](CO)O1)NC1CCCCC1	.	.	.	.	/	/
O=C(C[C@H]1C=C[C@H](NC(=O)Nc2cc(F)ccc2F)[C@H](CO)O1)NCc1ccncn1	.	.	.	.	/	/
CCC(=O)N1[C@@H]2c3ccc(-c4ccc(F)cc4)c(=O)n3C[C@@H]2[C@@H](CO)[C@@H]1C(=O)N(C)C	.	.	.	.	/	/
CCNC(=O)C[C@@H]1CC[C@@H]2[C@H](COC[C@H](O)CN2C(=O)Nc2ccc3c(c2)OCO3)O1	.	44	.	/	/	/
CC(C)(C)n1nnnc1C(c1ccccn1)N(Cc1ccccc1)Cc1ccc(Cl)cc1 (stereo unspecified)	.	.	/	127	.	.
CCCS(=O)(=O)NC(=O)C1(C)CCN(C(=O)COc2ccc(Cl)cc2Cl)C1 (stereo unspecified)	.	.	.	56	.	/
C[C@@H]1CN([C@H](C)CO)C(=O)Cc2cc(NC(=O)CCN3CCOCC3)ccc2O[C@H]1CN(C)S(=O)(=O)c1ccc(F)cc1	.	.	.	/	/	/
CCCCN(C(=O)c1cc(S(=O)(=O)N2CCOCC2)ccc1N1CCOCC1)c1ccccc1	.	.	.	.	.	/
O=[N+]([O-])c1ccc(N/N=C/c2sc(N3CCOCC3)nc2-c2ccccc2)c(S(=O)(=O)Nc2ccccc2Cl)c1	/	/	/	95	.	.
COc1ccc(/C=N/Nc2ccc(C(=O)O)cc2)cc1Br	.	.	.	.	.	.
CO[C@@H]1CC[C@H]2CCOc3ccc(C#N)cc3C(=O)N(C)C[C@@H](OC)[C@@H](C)C(=O)N(C)C[C@H]1O2	.	.	.	.	/	/
CCCCNC(=O)C1(C)CCC(=O)N1C1CCN(Cc2ccccc2)CC1 (stereo unspecified)	.	.	.	64	.	/
C[C@H]1CN([C@@H](C)CO)S(=O)(=O)c2ccc(C#CC3(O)CCCC3)cc2O[C@H]1CN(C)C(=O)c1ccncc1	.	.	.	.	/	/
SMILES	Cneo AK release	esBAF inh	ERAP1 HTS inh	Env fusion inh	Wnt act	MITF act
O=C(Nc1ccc(C(=O)Oc2ccccc2)c(O)c1)c1ccco1	.	57	/	.	/	.
CCCc1ccc(-c2cc(NC(=O)Cc3c[nH]c4ccccc34)ccc2Nc2cccnc2)cc1	/	/	.	.	.	/
O=C(CCCCCn1c(=S)[nH]c2ccc(N3CCOCC3)cc2c1=O)NC1CCN(Cc2ccccc2)CC1	.	.	.	.	.	.
COc1ccccc1NC(=O)N[C@H]1C=C[C@H](CC(=O)N[C@@H](C)c2ccccc2)O[C@@H]1CO	.	.	.	.	/	/
COC(=O)[C@]12C[C@H](CC(=O)NCc3cccc(C(F)(F)F)c3)C(=O)N(Cc3ccc4c(c3)OCO4)C1=C[C@H](C(C)(C)C)O[C@@H]2C	/	/	.	59	.	/
CC(C)(C)OC(=O)[C@H](Cc1ccccc1)NC(=O)c1nc[nH]c1C(=O)N[C@@H](Cc1ccccc1)C(=O)OC(C)(C)C	.	.	.	74	.	.
COc1ccc(C(=O)/C=C/Nc2ccc([N+](=O)[O-])cc2C)c(OC)c1	.	/	.	/	.	.
COc1ccc(C(=O)CNc2ccccc2CO)cc1	/	/	.	.	.	.
Cc1ccc(C(=O)CC(SCC(=O)O)c2ccc([N+](=O)[O-])cc2)cc1 (stereo unspecified)	/	/	.	.	90	.
Cc1cc(=O)[nH]c2ccccc12	.	.	/	/	/	.
Cc1cc(C)c2c(N)c(C(=O)N/N=C/c3cccs3)sc2n1	.	/	.	.	44.6	/
O=C(CNc1ccc(Br)cc1)c1ccc(Br)s1	/	58	.	.	.	.
C[C@@H]1CN([C@@H](C)CO)C(=O)CCCn2nncc2CO[C@H]1CN(C)C(=O)Nc1cccc(C(F)(F)F)c1	.	.	.	/	/	/
C(=N\Nc1ccccc1)/c1ccc(N2CCOCC2)cc1	.	.	/	/	/	109
CC(C)Cc1ccc(-c2cc3nc(NCCCn4ccnc4)ccn3n2)cc1	.	61	.	.	.	/
O=C(c1cccc(F)c1)N1CCCCN2[C@@H](CO)[C@H](c3ccc(-c4ccncc4)cc3)[C@@H]2C1	112	/	.	/	/	/
O=C(CSc1ncccn1)N/N=C/c1ccc2c(c1)OCO2	.	41.2	.	.	.	.
COc1ccc(NC(=O)CSc2nccn2Cc2ccco2)cc1	.	.	.	.	36.4	.
O=C(C1CCCC1)N1CCCCN2[C@H](CO)[C@@H](c3ccc(C#CC4CC4)cc3)[C@@H]2C1	.	/	.	/	/	/
COC(=O)c1ccc(COc2ccc(C)cc2[N+](=O)[O-])o1	.	/	.	.	35.9	/

Screens: PubChem BioAssay, Broad Institute
